Active and inactive are the calls of the source. No cut-off for these calls is given here.
Columns and labels:
BT-474 = experiment: Cytotoxicity against human BT474 cells after 72 hrs by fluoroskan ascent microplate reader analysis; format: functional, cell-based; conditions: BT-474, 72 h
In short: (§1)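 Cells were grown in DMEM with 10% FCS and 4 mM glutamine at 37 °C under CO2, then plated at densities suited to each line. Compounds were added as 3-fold dilutions in triplicate for 72 h.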

HCT-116 = experiment: Cytotoxicity against human HCT116 cells after 72 hrs by fluoroskan ascent microplate reader analysis; format: functional, cell-based; conditions: HCT-116, 72 h; in short: as §1
HL-60 = experiment: Cytotoxicity against human HL60 cells after 72 hrs by fluoroskan ascent microplate reader analysis; format: functional, cell-based; conditions: HL-60, 72 h; in short: as §1
HeLa = experiment: Cytotoxicity against human HeLa cells after 72 hrs by fluoroskan ascent microplate reader analysis; format: functional, cell-based; in short: as §1
[1] = molecular target: Cyclin-dependent kinase 7/ cyclin H (Homo sapiens) (UniProt P51946+P50613); experiment: Inhibition of human recombinant CDK7/cyclin H/MAT1 at 10 uM; format: protein-complex assay
[2] = molecular target: Glycogen synthase kinase-3 beta (Homo sapiens) (UniProt P49841); experiment: Inhibition of human recombinant GSK3B at 10 uM
Glycogen synthase kinase-3 beta (Homo sapiens), sequence (P49841 whole entry, looked up): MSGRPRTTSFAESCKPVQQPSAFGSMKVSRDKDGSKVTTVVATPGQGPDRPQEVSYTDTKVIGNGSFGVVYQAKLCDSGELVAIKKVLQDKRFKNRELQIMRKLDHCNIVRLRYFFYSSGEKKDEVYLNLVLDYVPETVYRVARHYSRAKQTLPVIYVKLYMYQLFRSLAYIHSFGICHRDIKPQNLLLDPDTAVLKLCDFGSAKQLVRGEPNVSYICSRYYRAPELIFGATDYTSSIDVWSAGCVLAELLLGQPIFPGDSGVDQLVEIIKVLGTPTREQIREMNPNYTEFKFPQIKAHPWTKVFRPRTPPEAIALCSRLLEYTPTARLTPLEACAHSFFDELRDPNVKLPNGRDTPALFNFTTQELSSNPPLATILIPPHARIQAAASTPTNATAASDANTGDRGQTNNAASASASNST

[3] = molecular target: MAP kinase-activated protein kinase 5 (Homo sapiens) (UniProt Q8IW41); experiment: Inhibition of human recombinant PRAK at 10 uM
MAP kinase-activated protein kinase 5 (Homo sapiens), sequence (Q8IW41 whole entry): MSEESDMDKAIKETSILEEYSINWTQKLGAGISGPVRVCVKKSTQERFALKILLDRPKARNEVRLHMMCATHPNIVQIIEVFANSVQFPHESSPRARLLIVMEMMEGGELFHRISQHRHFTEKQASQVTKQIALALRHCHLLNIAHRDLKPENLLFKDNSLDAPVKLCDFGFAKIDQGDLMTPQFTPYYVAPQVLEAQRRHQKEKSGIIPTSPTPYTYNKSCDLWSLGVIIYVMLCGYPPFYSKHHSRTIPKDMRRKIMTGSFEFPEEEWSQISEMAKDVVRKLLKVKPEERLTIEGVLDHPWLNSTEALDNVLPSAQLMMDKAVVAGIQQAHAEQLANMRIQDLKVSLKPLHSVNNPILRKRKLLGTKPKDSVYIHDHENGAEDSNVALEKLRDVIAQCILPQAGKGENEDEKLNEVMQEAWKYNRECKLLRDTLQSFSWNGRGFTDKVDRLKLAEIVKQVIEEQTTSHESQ

[4] = molecular target: Ribosomal protein S6 kinase alpha-5 (Homo sapiens) (UniProt O75582); experiment: Inhibition of human recombinant MSK1 at 10 uM
Ribosomal protein S6 kinase alpha-5 (Homo sapiens), sequence (O75582 whole entry, looked up): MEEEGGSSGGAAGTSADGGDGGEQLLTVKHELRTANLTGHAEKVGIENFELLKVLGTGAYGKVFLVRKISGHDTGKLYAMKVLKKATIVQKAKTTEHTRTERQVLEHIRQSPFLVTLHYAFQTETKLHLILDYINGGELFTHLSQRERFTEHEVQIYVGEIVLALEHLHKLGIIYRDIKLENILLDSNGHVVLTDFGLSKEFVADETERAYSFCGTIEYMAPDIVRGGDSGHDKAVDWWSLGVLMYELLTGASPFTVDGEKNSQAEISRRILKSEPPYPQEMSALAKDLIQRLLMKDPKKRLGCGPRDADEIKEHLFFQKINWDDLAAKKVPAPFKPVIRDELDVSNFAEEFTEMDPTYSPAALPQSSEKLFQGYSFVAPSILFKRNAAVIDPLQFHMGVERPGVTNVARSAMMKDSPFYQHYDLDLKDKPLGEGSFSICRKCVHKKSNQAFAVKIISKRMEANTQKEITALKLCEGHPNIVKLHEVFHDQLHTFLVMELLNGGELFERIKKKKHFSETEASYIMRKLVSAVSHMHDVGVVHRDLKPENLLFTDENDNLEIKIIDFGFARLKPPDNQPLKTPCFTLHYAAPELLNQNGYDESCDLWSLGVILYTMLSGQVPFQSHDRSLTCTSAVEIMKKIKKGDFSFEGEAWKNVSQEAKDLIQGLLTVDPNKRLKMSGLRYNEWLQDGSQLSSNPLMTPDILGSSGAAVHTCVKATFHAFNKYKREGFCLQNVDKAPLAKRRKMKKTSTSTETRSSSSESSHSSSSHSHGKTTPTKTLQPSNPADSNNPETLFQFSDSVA

[5] = molecular target: T1, Retinoblastoma-associated protein (Homo sapiens) (UniProt P06400); experiment: Inhibition of retinoblastoma protein phosphorylation at Ser249/Thr252, Ser807/811, Ser780, and Ser795 in human MCF7 cells after 24 hrs by immunoblotting; format: cell-based
T1 sequence (whole entry): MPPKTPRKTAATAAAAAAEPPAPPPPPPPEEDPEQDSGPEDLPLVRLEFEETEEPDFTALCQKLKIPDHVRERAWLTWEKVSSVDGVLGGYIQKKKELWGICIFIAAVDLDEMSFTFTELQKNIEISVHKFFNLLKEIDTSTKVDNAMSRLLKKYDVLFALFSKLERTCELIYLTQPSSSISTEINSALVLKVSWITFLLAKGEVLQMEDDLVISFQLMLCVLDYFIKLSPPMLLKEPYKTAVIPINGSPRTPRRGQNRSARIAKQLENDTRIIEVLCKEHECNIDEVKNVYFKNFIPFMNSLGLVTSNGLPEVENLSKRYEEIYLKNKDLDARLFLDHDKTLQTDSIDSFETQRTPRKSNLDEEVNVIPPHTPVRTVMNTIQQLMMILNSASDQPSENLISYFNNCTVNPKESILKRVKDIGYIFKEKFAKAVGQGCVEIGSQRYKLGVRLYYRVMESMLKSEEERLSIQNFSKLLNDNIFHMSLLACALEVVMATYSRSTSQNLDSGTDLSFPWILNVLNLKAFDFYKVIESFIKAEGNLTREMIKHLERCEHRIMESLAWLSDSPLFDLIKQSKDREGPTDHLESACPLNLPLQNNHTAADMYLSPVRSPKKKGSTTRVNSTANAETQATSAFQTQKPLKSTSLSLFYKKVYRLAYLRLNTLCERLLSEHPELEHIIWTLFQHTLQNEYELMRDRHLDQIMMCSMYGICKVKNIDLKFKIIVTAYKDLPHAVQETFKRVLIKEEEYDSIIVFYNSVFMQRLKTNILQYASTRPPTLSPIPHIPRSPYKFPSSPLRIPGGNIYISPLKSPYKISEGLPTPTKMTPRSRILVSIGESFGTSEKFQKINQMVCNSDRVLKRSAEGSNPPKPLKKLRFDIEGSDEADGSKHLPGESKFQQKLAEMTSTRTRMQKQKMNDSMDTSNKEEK
In short: (§2)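 Asynchronous, exponentially growing MCF-7 cells were exposed 24 h to a range of concentrations. Total lysates were made in Laemmli buffer, run on SDS-PAGE and blotted to nitrocellulose. Membranes were probed overnight at 4 °C with specific or phosphospecific antibodies (pRb S249/T252, S780, S795, S807/811), with tubulin as loading control and ECL detection.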

[6] = molecular target: T1, Retinoblastoma-associated protein (Homo sapiens); experiment: Inhibition of retinoblastoma protein in human MCF7 cells assessed as reduction of CDK4 level at 2.5 to 40 uM after 24 hrs by immunoblotting; format: cell-based; in short: as §2
[7] = molecular target: T1, Retinoblastoma-associated protein (Homo sapiens); experiment: Inhibition of retinoblastoma protein in human MCF7 cells assessed as reduction of CDK1 level at 2.5 to 40 uM after 24 hrs by immunoblotting; format: cell-based; in short: as §2
[8] = molecular target: T1, Retinoblastoma-associated protein (Homo sapiens); experiment: Inhibition of retinoblastoma protein in human MCF7 cells assessed as reduction of CDK6 level at 2.5 to 40 uM after 24 hrs by immunoblotting; format: cell-based; in short: as §2
MCF7 [9] = experiment: Cell cycle arrest in human MCF7 cells assessed as accumulation at G2/M phase after 24 hrs using propidium iodide and BrdU staining by flow cytometry; format: functional, cell-based
In short: (§3)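 Subconfluent MCF-7 cells were treated for 24 h at a range of concentrations. They were pulse-labelled with 10 μM BrdU for 30 min at 37 °C, then trypsinized and fixed in ice-cold 70% ethanol. DNA was denatured in 2 M HCl and neutralized with borate. Cells were stained with fluorescein anti-BrdU and with propidium iodide plus RNase A, then analysed by flow cytometry at 488 nm.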

RPMI-8226 [10] = experiment: Cell cycle arrest in human RPMI8226 cells assessed as accumulation at G2/M phase after 24 hrs using propidium iodide and BrdU staining by flow cytometry; format: functional, cell-based
In short: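 Asynchronously growing RPMI-8226 multiple myeloma cells were exposed for 24 h. Cells were double-stained with propidium iodide and BrdU and analysed by flow cytometry for G1, S, G2/M and BrdU-positive fractions. The subG1 population was taken as indicative of apoptosis.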

MCF7 [11] = experiment: Cell cycle arrest in human MCF7 cells assessed as decrease in S phase cell population after 24 hrs using propidium iodide and BrdU staining by flow cytometry; format: functional, cell-based; in short: as §3
RPMI-8226 [12] = experiment: Induction of apoptosis in human RPMI8226 cells assessed as cleaved fragmentation of caspase3 after 24 hrs by immunoblot analysis; format: functional, cell-based
In short: (§4)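 RPMI-8226 cells were treated continuously for 24 h, and total lysates were made in Laemmli buffer, run on SDS-PAGE and blotted to nitrocellulose. Loading was checked with Ponceau-S. Membranes were blocked in milk or BSA, probed overnight at 4 °C with antibodies to PARP, caspase-3 and Mcl-1, then peroxidase secondary (1:2000), with ECL detection.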

RPMI-8226 [13] = experiment: Induction of apoptosis in human RPMI8226 cells assessed as down-regulation of Mcl-1 after 24 hrs by immunoblot analysis; format: functional, cell-based; in short: as §4
[14] = molecular target: Cellular tumor antigen p53 (Homo sapiens) (UniProt P04637); experiment: Induction of p53-dependent transcriptional activity in human MCF7 cells assessed as increase of p21 WAF1 level at 10 uM after 24 hrs by immunofluorescence assay; format: cell-based; conditions: in the assay text read “by immunoblotting analysis” for “by immunofluorescence assay”
Cellular tumor antigen p53 (Homo sapiens), sequence (P04637 whole entry, looked up): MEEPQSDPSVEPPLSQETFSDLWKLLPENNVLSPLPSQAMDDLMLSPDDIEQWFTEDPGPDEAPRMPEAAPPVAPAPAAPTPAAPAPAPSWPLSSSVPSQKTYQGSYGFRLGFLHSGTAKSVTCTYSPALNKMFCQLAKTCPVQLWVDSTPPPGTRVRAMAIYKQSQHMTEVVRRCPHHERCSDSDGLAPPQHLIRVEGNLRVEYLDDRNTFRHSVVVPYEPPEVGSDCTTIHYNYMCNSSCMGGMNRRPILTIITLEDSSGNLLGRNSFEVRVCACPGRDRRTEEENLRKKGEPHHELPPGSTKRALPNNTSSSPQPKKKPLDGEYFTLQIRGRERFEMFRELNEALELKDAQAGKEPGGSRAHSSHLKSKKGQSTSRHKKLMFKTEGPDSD
In short: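 MCF-7 cells were exposed 24 h to 10 μM. Total lysates were made in Laemmli buffer, run on SDS-PAGE and blotted to nitrocellulose, then probed with antibodies to p53, p21WAF1 and Mdm-2, with peroxidase secondary and ECL detection.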

[15] = molecular target: Cyclin-dependent kinase 5/CDK5 activator 1 (Homo sapiens) (UniProt Q00535+Q15078); conditions: at 10 µM
Cyclin-dependent kinase 5/CDK5 activator 1 (Homo sapiens), sequence (Q00535 whole entry): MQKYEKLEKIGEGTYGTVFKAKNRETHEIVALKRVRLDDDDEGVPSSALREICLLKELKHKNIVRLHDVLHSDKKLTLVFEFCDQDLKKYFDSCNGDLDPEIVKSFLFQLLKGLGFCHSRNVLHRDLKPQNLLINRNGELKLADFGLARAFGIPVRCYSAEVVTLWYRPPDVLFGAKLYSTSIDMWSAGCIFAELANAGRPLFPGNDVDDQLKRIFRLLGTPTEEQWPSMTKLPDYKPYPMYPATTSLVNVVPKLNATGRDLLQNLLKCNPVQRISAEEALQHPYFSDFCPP
Cyclin-dependent kinase 5/CDK5 activator 1 (Homo sapiens), sequence (Q15078 99-307 partner limits assumed): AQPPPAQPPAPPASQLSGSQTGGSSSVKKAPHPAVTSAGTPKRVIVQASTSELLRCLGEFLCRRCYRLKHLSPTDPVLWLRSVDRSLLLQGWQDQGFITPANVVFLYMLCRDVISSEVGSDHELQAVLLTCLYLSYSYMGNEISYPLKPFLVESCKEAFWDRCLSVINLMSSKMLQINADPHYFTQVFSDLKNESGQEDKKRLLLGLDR

**Q.** Which results are given for `CC[C@H](CO)Nc1nc(NCc2ccccc2)c2[nH]nc(C(C)C)c2n1`?
**A.** IC50 (BT-474): 8.5 µM; IC50 (HCT-116): 11 µM; IC50 (HL-60): 7.1 µM; IC50 (HeLa): 6.9 µM; inhibition [1]: 96%; inhibition [2]: 54%; inhibition [3]: 30%; inhibition [4]: 39%; inhibition [5]: Dose-dependent effect; inhibition [6]: Active; inhibition [7]: inactive; inhibition [8]: inactive; Activity (MCF7 [9]): Active; Activity (RPMI-8226 [10]): Active; Activity (MCF7 [11]): Active; Activity (RPMI-8226 [12]): Active; Activity (RPMI-8226 [13]): Active; Activity [14]: Active; inhibition [15]: 95%

— ChEMBL document CHEMBL1765057, “Pyrazolo[4,3-d]pyrimidine bioisostere of roscovitine: evaluation of a novel selective inhibitor of cyclin-dependent kinases with antiproliferative activity” (J Med Chem, 2011)
